Source: ChEMBL document CHEMBL4002597, “Exploration of novel piperazine or piperidine constructed non-covalent peptidyl derivatives as proteasome inhibitors” (Eur J Med Chem, 2017)
Calls of active or inactive are those of the source. No cut-off for these calls is given here.

Assays:
RPMI-8226 = assay: Cytotoxicity against human RPMI8226 cells measured after 72 hrs by MTS assay; format: functional, cell-based; details: RPMI-8226, 72 h
Method in brief: (§1)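 MM-1S seeded at 2 × 10⁴/well or RPMI 8226 at 0.5 × 10⁴/well, 100 μL, exposed to compound 72 h. MTS added (0.5 mg/mL final) for 2–4 h, absorbance read at 490 nm with 690 nm background subtraction. Inhibition = (A_control − A_sample)/A_control; IC50 from sigmoidal variable-slope nonlinear fit.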

MM1.S = assay: Cytotoxicity against human MM1S cells measured after 72 hrs by MTS assay; format: functional, cell-based; method in brief: as §1
[1] = target: T1, Proteasome Macropain subunit MB1 (Homo sapiens, UniProt P28074); assay: Inhibition of chymotrypsin-like activity of human 20S proteasome pretreated for 15 mins followed by Suc-Leu-Leu-Val-Tyr-AMC substrate addition by fluorescence assay
T1 sequence (P28074 whole entry): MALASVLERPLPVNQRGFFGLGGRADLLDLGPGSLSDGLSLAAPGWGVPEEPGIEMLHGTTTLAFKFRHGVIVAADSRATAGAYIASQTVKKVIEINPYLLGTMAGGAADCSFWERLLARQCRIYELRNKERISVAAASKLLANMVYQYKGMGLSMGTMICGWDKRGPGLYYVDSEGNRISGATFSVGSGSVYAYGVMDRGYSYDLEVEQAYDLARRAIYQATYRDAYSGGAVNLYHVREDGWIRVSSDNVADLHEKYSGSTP
Method in brief: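 Purified human proteasome (25 μg/mL) in 100 mM Tris-HCl pH 8.0 preincubated with compound 15 min, then Suc-Leu-Leu-Val-Tyr-AMC (50 μM) added; 50 μL reaction. AMC release followed as fluorescence increase at ex 355/em 460 nm. IC50 from sigmoidal variable-slope fit.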

[2] = target: T2, Proteasome subunit beta type-5 (Mus musculus) (UniProt O55234); assay: Inhibition of chymotrypsin-like activity of 20S proteasome in mouse blood at 2.5 uM pretreated for 40 mins followed by Suc-Leu-Leu-Val-Tyr-AMC substrate addition by fluorescence assay relative to control
T2 sequence (whole entry): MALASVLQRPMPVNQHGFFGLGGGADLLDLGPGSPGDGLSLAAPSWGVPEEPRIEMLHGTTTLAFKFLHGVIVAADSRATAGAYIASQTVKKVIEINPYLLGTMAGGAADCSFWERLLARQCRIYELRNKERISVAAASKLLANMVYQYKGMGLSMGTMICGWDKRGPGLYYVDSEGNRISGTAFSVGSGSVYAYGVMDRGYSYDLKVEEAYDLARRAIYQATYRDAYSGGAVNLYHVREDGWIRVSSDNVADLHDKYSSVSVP
Method in brief: (§2)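 Normal mouse whole blood incubated with compound (1:50 volume ratio) 40 min, then pelleted. Cells lysed in 5 mM EDTA pH 8.0 at 4 °C 60 min, lysate protein by Bradford. 100 μg protein assayed in 20 mM HEPES pH 8.0, 0.5 mM EDTA, 0.05% SDS, 1% DMSO with 50 μM […]; fluorescence ex 355/em 460 nm.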

Mus musculus = assay: In vivo inhibition of chymotrypsin-like activity of 20S proteasome in blood cell of BALB/c mouse at 5 mg/kg, iv after 2 hrs using Suc-Leu-Leu-Val-Tyr-AMC substrate measured by fluorescence assay; format: functional
Method in brief: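 BALB/c mice 6-8 weeks, 3 per group, single i.v. dose; positive control 5 mg/kg. Tail-vein blood taken at 1, 2 and 24 h into K2-EDTA tubes. Blood PBS-washed, cells lysed in 5 mM EDTA pH 8.0 for 60 min at 4 °C, clarified lysate assayed for chymotrypsin-like activity as in the in vitro assay.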

[3] = Half-life in mouse plasma at 2 uM by LC-MS/MS analysis; format: ADME, cell-free
Method in brief: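 Mouse plasma on sodium heparin. 10 mM DMSO stocks diluted to 0.02 mM in 0.05 M sodium phosphate with 0.5% BSA, then spiked into pre-warmed plasma to 2 µM final, duplicates (n=2), 37 °C water bath. Each time point quenched with acetonitrile; sonicated, shaken, centrifuged, supernatant diluted 1:1 in water, LC-MS/MS.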

[4] = target: T2, Proteasome subunit beta type-5 (Mus musculus); assay: Inhibition of chymotrypsin-like activity of 20S proteasome in mouse blood at 0.5 uM pretreated for 40 mins followed by Suc-Leu-Leu-Val-Tyr-AMC substrate addition by fluorescence assay; method in brief: as §2

Compound	IC50 (RPMI-8226) [nM]	IC50 (MM1.S) [nM]	IC50 [1] [nM]	also measured
CC(C)(C)CNC(=O)C[C@H](NC(=O)C1CCN(C(=O)c2cnccn2)CC1)C(=O)N[C@@H](CCc1ccccc1)C(=O)NCc1ccccc1Cl	15.9	11.8	2.4	
CC(C)(C)CNC(=O)C[C@H](NC(=O)N1CCC(NC(=O)c2cnccn2)CC1)C(=O)N[C@@H](Cc1ccccc1)C(=O)NCc1ccccc1Cl			41	
CC(C)(C)CNC(=O)C[C@H](NC(=O)N1CCC(C(=O)Nc2cccnc2)CC1)C(=O)N[C@@H](CCc1ccccc1)C(=O)NCc1ccccc1Cl	20.8	20.7	0.7	inhibition [2]: > 70%
CC(C)(C)CNC(=O)C[C@H](NC(=O)N1CCC(C(=O)Nc2cnccn2)CC1)C(=O)N[C@@H](Cc1ccccc1)C(=O)NCc1ccccc1Cl			18	
CC(C)(C)CNC(=O)C[C@H](NC(=O)N1CCC(NC(=O)c2ccc(F)cc2)CC1)C(=O)N[C@@H](CCc1ccccc1)C(=O)NCc1ccccc1Cl	8.4	6.3	1.2	inhibition [2]: > 70%; inhibition in vivo at 5 mg/kg (Mus musculus): > 50%; half-life at 2 µM [3]: 11.2 h
C[C@H](NC(=O)[C@H](CC(=O)NCC(C)(C)C)NC(=O)N1CCC(C(=O)Nc2cnccn2)CC1)C(=O)NCc1ccccc1Cl			19.7	
CC(C)(C)CNC(=O)C[C@H](NC(=O)C1CCN(C(=O)c2ccc(F)cc2)CC1)C(=O)N[C@@H](CCc1ccccc1)C(=O)NCc1ccccc1Cl	22.7	31.8	2.6	
CC(C)(C)CNC(=O)C[C@H](NC(=O)N1CCC(C(=O)Nc2ccc(C(F)(F)F)cc2)CC1)C(=O)N[C@@H](CCc1ccccc1)C(=O)NCc1ccccc1Cl			192	
CC(C)(C)CNC(=O)C[C@H](NC(=O)N1CCC(C(=O)Nc2ccccn2)CC1)C(=O)N[C@@H](CCc1ccccc1)C(=O)NCc1ccccc1Cl	3.8	4.3	1	
CC(C)(C)CNC(=O)C[C@H](NC(=O)c1ccc(F)cc1)C(=O)N[C@@H](CCc1ccccc1)C(=O)NCc1ccccc1Cl				half-life at 2 µM [3]: 5.61 h
CC(C)C[C@H](NC(=O)[C@H](CC(=O)NCC(C)(C)C)NC(=O)N1CCC(C(=O)Nc2cnccn2)CC1)C(=O)NCc1ccccc1Cl			11.6	
COc1ccc(NC(=O)C2CCN(C(=O)N[C@@H](CC(=O)NCC(C)(C)C)C(=O)N[C@@H](CCc3ccccc3)C(=O)NCc3ccccc3Cl)CC2)cc1			25.7	
CC(C)(C)CNC(=O)C[C@H](NC(=O)N1CCC(NC(=O)c2cnccn2)CC1)C(=O)N[C@@H](CCc1ccccc1)C(=O)NCc1ccc(F)cc1F			10.8	
C[C@H](NC(=O)[C@H](CC(=O)NCC(C)(C)C)NC(=O)N1CCC(NC(=O)c2cnccn2)CC1)C(=O)NCc1ccccc1Cl			13.3	
CC(C)(C)CNC(=O)C[C@H](NC(=O)N1CCC(C(=O)Nc2cnccn2)CC1)C(=O)N[C@@H](CCc1ccccc1)C(=O)NCc1ccc(F)cc1F			6.6	
CC(C)(C)CNC(=O)C[C@H](NC(=O)N1CCC(C(=O)Nc2ccon2)CC1)C(=O)N[C@@H](CCc1ccccc1)C(=O)NCc1ccccc1Cl			7	
CC(C)(C)CNC(=O)C[C@H](NC(=O)N1CCC(C(=O)Nc2ccc(F)cc2)CC1)C(=O)N[C@@H](CCc1ccccc1)C(=O)NCc1ccccc1Cl	13.9	12.5	1.5	inhibition [4]: Active; inhibition [2]: Active
CC(C)(C)CNC(=O)C[C@H](NC(=O)N1CCN(C(=O)c2ccc(F)cc2)CC1)C(=O)N[C@@H](CCc1ccccc1)C(=O)NCc1ccccc1Cl			3.8	
CC(C)C[C@H](NC(=O)[C@H](CC(=O)NCC(C)(C)C)NC(=O)N1CCC(NC(=O)c2cnccn2)CC1)C(=O)NCc1ccccc1Cl			21.8	
CC(C)C[C@H](NC(=O)[C@H](CCc1ccccc1)NC(=O)CN1CCOCC1)C(=O)N[C@@H](Cc1ccccc1)C(=O)N[C@@H](CC(C)C)C(=O)[C@@]1(C)CO1 [CARFILZOMIB]		1.5		inhibition [4]: Active; inhibition [2]: Active; inhibition (Mus musculus): Active
CC(C)(C)CNC(=O)C[C@H](NC(=O)N1CCC(C(=O)Nc2cnccn2)CC1)C(=O)N[C@@H](CCc1ccccc1)C(=O)NCc1ccc2c(c1)OCO2			2.9	
CC(C)(C)CNC(=O)C[C@H](NC(=O)N1CCC(C(=O)NCc2nccs2)CC1)C(=O)N[C@@H](CCc1ccccc1)C(=O)NCc1ccccc1Cl	20.7	22.5	1	inhibition [4]: Active; inhibition [2]: Active
CC(C)(C)CNC(=O)C[C@H](NC(=O)N1CCC(C(=O)Nc2nccs2)CC1)C(=O)N[C@@H](CCc1ccccc1)C(=O)NCc1ccccc1Cl	10.2	7.2	0.9	inhibition [4]: Active; inhibition [2]: Active
CC(C)(C)CNC(=O)C[C@H](NC(=O)N1CCC(NC(=O)c2cnccn2)CC1)C(=O)N[C@@H](CCc1ccccc1)C(=O)NCc1ccc2c(c1)OCO2			10	
CC(C)(C)CNC(=O)C[C@H](NC(=O)N1CCC(C(=O)Nc2cnccn2)CC1)C(=O)N[C@@H](CCc1ccccc1)C(=O)NCc1ccccc1Cl	17.1	15.8	0.6	inhibition [2]: > 70%
CC(C)(C)CNC(=O)C[C@H](NC(=O)N1CCC(NC(=O)c2cnccn2)CC1)C(=O)N[C@@H](CCc1ccccc1)C(=O)NCc1ccccc1Cl	20.3	18.8	1.1	
